Source: ChEMBL document CHEMBL4819012, “Discovery of novel 2-aryl-3-sulfonamido-pyridines (HoAns) as microtubule polymerization inhibitors with potent antitumor activities” (Eur J Med Chem, 2021)
Calls of active or inactive are those of the source. The rule behind the calls is not given here.

Key:
RKO [1] = experiment: Antiproliferative activity against human RKO cells assessed as cell viability measured after 72 hrs by MTS method; type: functional, cell-based
Summary of the method: (§1)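 Log-phase cells plated at 5×10^3–6×10^3 per well for 24 h, then given graded compound concentrations in fresh medium for 72 h, five replicate wells. Medium replaced with medium containing 10% MTS, 30 min or more at 37 °C in dark; OD 490 nm read. IC50 by nonlinear regression; mean ± SD of at least three experiments.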

Tubulin (Homo sapiens) [2] = molecular target: T1, Tubulin (Homo sapiens) (UniProt P68371+Q9H4B7+P0DPH7+P68366+Q13509+Q71U36+P04350+Q3ZCM7+P07437+P68363+Q9BQE3+Q6PEY2+Q13885+Q9BVA1+Q9BUF5); experiment: Inhibition of tubulin polymerization in human RKO cells assessed as morphology changed to fusiform at 1 uM measured 24 hrs by DAPI staining based immunoflourescence assay; type: cell-based; settings: in the assay text read “changed to round from fusiform” for “changed to fusiform”
Summary of the method: (§2)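 RKO cells on coverslips (2.5×10^5 per well) incubated overnight, then treated for 24 h at 0.5 or 1 μM, DMSO, or 1 μM comparators. Fixed in cold methanol 10 min, permeabilized with 0.25% Triton X-100, blocked in 1% BSA at 4 °C overnight. Stained with anti-β-tubulin (1:100, 2 h RT) and Alexa Fluor 594 secondary (1:500, 1 h), nuclei with DAPI; imaged by fluorescence microscopy.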

RKO [3] = experiment: Induction of apoptosis in human RKO cells assessed as increase in Bax expression at 0.5 to 1 uM measured after 24 hrs by western blot assay; type: functional, cell-based; settings: dose 0.5-1 µM
Summary of the method: (§3)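 RKO or SW620 cells at 4×10^5–5×10^5 per well treated with 0.5 and 1 µM for 24 h; lysed in SDS loading buffer, boiled, SDS-PAGE, PVDF transfer; probed with anti-Bax or anti-cleaved PARP (1:1000) overnight at 4 °C, HRP secondary, ECL detection; β-actin control.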

[4] = Antiproliferative activity against human HCCLM3 cells assessed as cell viability measured after 72 hrs by MTS method; type: functional, cell-based; settings: HCCLM3, 72 h; summary of the method: as §1
Sus scrofa = organism: Sus scrofa; experiment: Inhibition of pig tubulin polymerization at 10 uM measured every minute for 60 mins by microplate reader method
Summary of the method: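 Kit assay with porcine tubulin (>97% pure) at 4 mg/mL in PIPES 80 mM, MgCl2 2 mM, EGTA 0.5 mM, pH 6.9, with GTP. Compound at 10 μM final (from 100 μM working solution) preincubated 5 min at 37 °C in a prewarmed plate before cold tubulin mix is added. A340 read every minute for 60 min at 37 °C.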

BT-474 = experiment: Antiproliferative activity against human BT-474 cells assessed as cell viability measured after 72 hrs by MTS method; type: functional, cell-based; settings: BT-474, 72 h; summary of the method: as §1
SW-620 [5] = experiment: Induction of cell cycle arrest in human SW-620 cells assessed as accumulation of cells in G2 phase at 1 uM measured after 24 hrs by PI staining based flow cytometry method (reference value: 13.83%); type: functional
SW-620 [6] = experiment: Induction of apoptosis in human SW-620 cells assessed as increase in ROS levels at 0.5 uM measured after 24 hrs by DCFH-DA staining based flow cytometry method relative to control; type: functional
Summary of the method: (§4)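 Cells at 5×10^5 per well exposed to 0.25 or 0.5 µM for 24 h, then loaded with 5 µM DCFH-DA in serum-free medium 30 min at 37 °C; washed, harvested, read by flow cytometry (ex 488/em 525 nm). ROS given as ratio of treated to control; at least three experiments.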

SW-620 [7] = experiment: Induction of apoptosis in human SW-620 cells assessed as late apoptotic cells at 1 uM measured after 24 hrs by PI/Annexin V staining based flow cytometry assay (reference value: 3.66%); type: functional
SW480 = experiment: Antiproliferative activity against human SW480 cells assessed as cell viability measured after 72 hrs by MTS method; type: functional, cell-based; settings: SW480, 72 h; summary of the method: as §1
RKO [8] = experiment: Induction of apoptosis in human RKO cells assessed as increase in cleaved PARP levels at 0.5 to 1 uM measured after 24 hrs by western blot assay; type: functional, cell-based; settings: dose 0.5-1 µM; summary of the method: as §3
SW-620 [9] = experiment: Induction of cell cycle arrest in human SW-620 cells assessed as reduction in Cyclin B1 expression at 0.5 to 1 uM measured after 24 hrs by western blot assay; type: functional, cell-based; settings: dose 0.5-1 µM
Summary of the method: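 RKO or SW620 cells (4×10^5–5×10^5 per well) exposed to 0.5 or 1 μM or DMSO for 24 h. Lysed in SDS loading buffer, boiled, run on 8–15% SDS-PAGE and moved to PVDF. Blocked in 5% milk, probed overnight at 4 °C with anti-Cdc2 or anti-cyclin B1 (1:1000), β-actin as reference. HRP secondary and ECL detection. Done at least three times.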

RKO [10] = experiment: Induction of apoptosis in human RKO cells assessed as late apoptotic cells at 1 uM measured after 24 hrs by PI/Annexin V staining based flow cytometry assay (reference value: 0.81%); type: functional
RKO [11] = experiment: Induction of apoptosis in human RKO cells assessed as early apoptotic cells at 1 uM measured after 24 hrs by PI/Annexin V staining based flow cytometry assay (reference value: 2.58%); type: functional
SW-620 [12] = experiment: Induction of cell cycle arrest in human SW-620 cells assessed as accumulation of cells in S phase at 1 uM measured after 24 hrs by PI staining based flow cytometry method (reference value: 46.12%); type: functional
PANC-1 = experiment: Induction of cell cycle arrest in human PANC-1 cells assessed as accumulation of cells in G1 phase at 1 uM measured after 24 hrs by PI staining based flow cytometry method (reference value: 31.35%); type: functional
SW-620 [13] = experiment: Induction of cell cycle arrest in human SW-620 cells assessed as accumulation of cells in G1 phase at 1 uM measured after 24 hrs by PI staining based flow cytometry method (reference value: 40.06%); type: functional
SK-BR-3 = experiment: Antiproliferative activity against human SK-BR-3 cells assessed as cell viability measured after 72 hrs by MTS method; type: functional, cell-based; settings: SK-BR-3, 72 h; summary of the method: as §1
[14] = Toxicity against Athymic nude mouse xenografted with SW-620 cells assessed as changes in body weight at 25 mg/kg per two days, po measured after 20 days; type: organism-based; settings: in vivo, 480 h, time 20 day
Summary of the method: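 Nude mice given 5×10^6 SW620 cells s.c. into the right armpit; at ~100 mm³ randomized (n = 6). Dosed orally at 25 mg/kg every 2 days in DMSO:corn oil 1:9 (100 μL) for 20 days; vehicle controls dosed on the same schedule. Body weight recorded every 2 days.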

RKO [15] = experiment: Induction of apoptosis in human RKO cells assessed as increase in ROS levels at 0.5 uM measured after 24 hrs by DCFH-DA staining based flow cytometry method relative to control; type: functional; summary of the method: as §4
RKO [16] = experiment: Induction of apoptosis in human RKO cells assessed as viable cells at 1 uM measured after 24 hrs by PI/Annexin V staining based flow cytometry assay (reference value: 96.6%); type: functional; settings: read-out: Activity
Tubulin (Homo sapiens) [17] = molecular target: T1, Tubulin (Homo sapiens); experiment: Inhibition of tubulin polymerization in human RKO cells assessed as fragmentation of microtubule at 1 uM measured 24 hrs by DAPI staining based immunoflourescence assay; type: cell-based; summary of the method: as §2
RKO [18] = experiment: Induction of apoptosis in human RKO cells assessed as necrotic cells at 1 uM measured after 24 hrs by PI/Annexin V staining based flow cytometry assay (reference value: 0.01%); type: functional

inhibition (Tubulin (Homo sapiens) [2]) | inhibition (Sus scrofa) | IC50 (BT-474) [nM] | IC50 (SW480) [nM] | IC50 (SK-BR-3) [nM] | Compound | IC50 (RKO [1]) [nM] | Activity (RKO [3]) | IC50 [4] [nM] | Activity (SW-620 [5]) [%] | fold change (FC) (SW-620 [6]) | Activity (SW-620 [7]) [%] | Activity (RKO [8]) | Activity (SW-620 [9]) | Activity (RKO [10]) [%] | Activity (RKO [11]) [%] | Activity (SW-620 [12]) [%] | Activity (PANC-1) [%] | Activity (SW-620 [13]) [%] | Activity [14] | fold change (FC) (RKO [15]) | also measured
Active | Active | 1190 | 338 | 431 | COc1ccc(S(=O)(=O)Nc2cccnc2-c2ccc(C#N)c(F)c2)cc1 | 170 | Active | 963 | 76.28 | 1.5 | 4.26 | Active | Active | 1.52 | 36.65 | 15.67 | 2.04 | 8.05 | Non-Toxic | 1.5 | viability at 1 µM (RKO [16]): 61%; inhibition (Tubulin (Homo sapiens) [17]): Active; Activity (RKO [18]): 0.17%
Active | Active | 8390 | 3420 | 143 | COc1ccc(S(=O)(=O)Nc2cccnc2Nc2ccc(O)cc2)cc1 [ABT-751] | 633 | Active | 671 | 17.69 | 1.8 | 4.322 | Active | Active | 1.31 | 10.16 | 44.45 | 31.44 | 37.86 | Non-Toxic | 2 | viability at 1 µM (RKO [16]): 88.4%; inhibition (Tubulin (Homo sapiens) [17]): Active; Activity (RKO [18]): 0.1%
